In data set [1] the test system is Mus musculus. The data set is described as follows: Antidepressant-like activity in CD38KOCC Slc:ICR mouse model of autism spectrum disorder assessed as immobility time at 100 ng/ml, ip administered as single dose for 30 mins prior to testing measured for last 4 mins of 6 mins test by tail suspension test (reference value: 74.2 +/- 2.9 sec). Type of data set: functional.

The nature of data set [2]: Half life in Slc:ICR mouse plasma during slow phase at 100 ng/g, iv measured for 15 to 60 mins by LC-MS/MS analysis. It is filed as ADME, organism-based. In outline: (§1)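 Male ICR mice (30 g) were given 100 ng/g i.v. via the tail vein. Blood was taken by cardiac puncture immediately and at 5, 15 and 30 min; CSF was taken at 30 min or 12 h. Plasma was deproteinized with acetonitrile/methanol 1:1 containing [13C6,15N]OT internal standard and analysed by LC-MS/MS (C8 column, SRM).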

Data set [3] has as its target T1, Oxytocin receptor (Homo sapiens, UniProt P30559).
T1 sequence (P30559 whole entry): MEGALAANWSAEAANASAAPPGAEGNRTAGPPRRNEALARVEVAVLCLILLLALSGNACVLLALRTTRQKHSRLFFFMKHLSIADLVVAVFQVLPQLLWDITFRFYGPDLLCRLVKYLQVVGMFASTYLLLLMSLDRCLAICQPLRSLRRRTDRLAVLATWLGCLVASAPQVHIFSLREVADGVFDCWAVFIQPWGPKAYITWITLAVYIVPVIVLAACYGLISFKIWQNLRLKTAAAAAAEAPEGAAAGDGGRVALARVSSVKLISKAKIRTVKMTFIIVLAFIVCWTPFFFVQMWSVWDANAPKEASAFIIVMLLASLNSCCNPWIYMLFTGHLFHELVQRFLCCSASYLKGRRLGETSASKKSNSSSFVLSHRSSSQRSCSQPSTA
Put plainly: Agonist activity at recombinant human OTR expressed in HEK293 cells assessed as increase in intracellular calcium level measured at 3 secs interval for 5 mins by fura-2/AM dye based micro spectrofluorometric method. Type of data set: functional, cell-based. (Calcium flux is commonly read through the fluorescence of an indicator in the cells.)

Data set [4] has as its system Mus musculus. Put plainly: Cognition enhancing effect in CD38 knock out Slc:ICR mouse sire model of autism spectrum disorder assessed as latency time to retrieve pups by sires at 100 ng/ml, ip administered as single dose measured after 30 mins by parental retrieval test (reference value: 600 sec). Type of data set: functional.
The subject of data set [5] is Mus musculus. Put plainly: Cognition enhancing effect in CD38 knock out Slc:ICR mouse sire model of autism spectrum disorder assessed as latency time to retrieve pups by sires at 100 ng/ml, ip administered as single dose measured after 12 hrs by parental retrieval test (reference value: 233 +/- 68 sec). It is filed as functional.
Data set [6] in a line: Drug level in Slc:ICR mouse cerebrospinal fluid at 100 ng/g, iv measured after 30 mins by LC-MS/MS analysis. Type of data set: ADME, organism-based. Particulars: in vivo, 0.5 h, BLD = below limit of detection. In outline:
as §1

The target of data set [7] is T2, Oxytocin receptor (Homo sapiens) (UniProt P30559).
T2 sequence (whole entry): T1 sequence (P30559 whole entry)
The data set is described as follows: Displacement of [3H]OT from recombinant human OTR expressed in HEK293 cell membranes assessed as dissociation half life for [3H]OT binding. Summed up: (§2)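 Membranes from HEK-293 cells stably expressing human OTR (5 µg/well) in 50 mM Tris, 10 mM MgCl2, 0.1% BSA, pH 7.4. [3H]OT added at 200 pM, 500 pM and 1 nM; bound and free separated by rapid filtration at multiple time points to build association curves. Kon and Koff fitted; t1/2 from Koff = ln2/t1/2. Two experiments, each in duplicate.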
On the technique in general: In a radioligand displacement assay an active substance lowers the binding of a labelled ligand.

The subject of data set [8] is Mus musculus. The data set is described as follows: Cognition enhancing effect in CD38 knock out Slc:ICR mouse sire model of autism spectrum disorder assessed as latency time to retrieve pups by sires at 100 ng/ml, ip administered as single dose measured after 5 hrs by parental retrieval test (reference value: 233 +/- 68 sec). It is filed as functional.
Data set [9] can be described thus: Half life in Slc:ICR mouse plasma during fast phase at 100 ng/g, iv measured for 15 mins by LC-MS/MS analysis. It is filed as ADME, organism-based. In outline: as §1
The target of another data set is Vasopressin V1a receptor (Homo sapiens, UniProt P37288). Put plainly: Agonist activity at recombinant human V1a receptor expressed in HEK293 cells assessed as increase in intracellular calcium level measured at 3 secs interval for 5 mins by fura-2/AM dye based micro spectrofluorometric method. Type of data set: cell-based.
Sequence of Vasopressin V1a receptor (P37288 whole entry): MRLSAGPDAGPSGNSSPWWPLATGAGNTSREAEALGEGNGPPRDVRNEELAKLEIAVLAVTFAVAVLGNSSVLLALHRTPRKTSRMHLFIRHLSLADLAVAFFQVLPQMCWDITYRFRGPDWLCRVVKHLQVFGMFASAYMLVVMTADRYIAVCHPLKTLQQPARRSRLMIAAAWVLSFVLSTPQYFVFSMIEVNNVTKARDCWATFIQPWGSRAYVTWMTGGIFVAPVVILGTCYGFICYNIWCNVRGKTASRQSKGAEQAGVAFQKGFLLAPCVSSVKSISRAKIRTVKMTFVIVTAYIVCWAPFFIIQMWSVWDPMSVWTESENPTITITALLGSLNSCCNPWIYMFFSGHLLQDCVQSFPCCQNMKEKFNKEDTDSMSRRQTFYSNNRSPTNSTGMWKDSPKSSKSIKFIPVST
Data set [10] can be described thus: Drug level in Slc:ICR mouse cerebrospinal fluid at 100 ng/g, iv measured after 12 hrs by LC-MS/MS analysis. It is filed as ADME, organism-based. Particulars: in vivo, 12 h, BLD = below limit of detection. In outline: as §1
In data set [11] the test system is Mus musculus. Put plainly: Antidepressant-like activity in CD38KOCC Slc:ICR mouse model of autism spectrum disorder assessed as immobility time at 100 ng/ml, ip administered as single dose for 24 hrs prior to testing measured for last 4 mins of 6 mins test by tail suspension test (reference value: 56.5 +/- 18.8 sec).
For data set [12], the species on record is Homo sapiens. The data set is described as follows: Selectivity ratio of EC50 for recombinant human V1a receptor expressed in HEK293 cells to EC50 for recombinant human OTR expressed in HEK293 cells. It is filed as cell-based. Summed up: (§3)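 Agonist response measured in HEK-293 cells stably expressing human OTR, V1aR or V1bR, loaded with 1 µM fura-2/AM for 30 min at 37 °C, washed in HEPES-buffered saline pH 7.4. F340/F380 ratio read every 3 s for 5 min at 37 °C, normalized to baseline and to maximal OT (OTR) or AVP (V1aR, V1bR) response; EC50 taken from these curves. n = 3, 20 cells per dish.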

The test system of data set [13] is Mus musculus. The data set is described as follows: Cognition enhancing effect in CD38KOCC Slc:ICR mouse model of autism spectrum disorder assessed as sucrose consumption over water at 100 ng/ml, ip administered as single dose measured after 60 mins relative to control (reference value: 0.46 +/- 0.04). Type of data set: functional.
The target in data set [14] is T2, Oxytocin receptor (Homo sapiens). Put plainly: Displacement of [3H]OT from recombinant human OTR expressed in HEK293 cell membranes assessed as association rate constant for [3H]OT binding. In outline: as §2
The target is the same in data set [15]. Put plainly: Displacement of [3H]OT from recombinant human OTR expressed in HEK293 cell membranes assessed as dissociation rate constant for [3H]OT binding. Summed up: as §2
Data set [16] addresses T1, Oxytocin receptor. The data set is described as follows: Displacement of [3H]OT from recombinant human OTR expressed in HEK293 cell membranes measured after 1 hr.
The species entered for data set [17] is Homo sapiens. The data set is described as follows: Selectivity ratio of EC50 for recombinant human V1b receptor expressed in HEK293 cells to EC50 for recombinant human OTR expressed in HEK293 cells. It is filed as cell-based. Summed up: as §3
Data set [18] can be described thus: Plasma concentration in Slc:ICR mouse at 100 ng/g, iv measured immediately by LC-MS/MS analysis. Particulars: in vivo. Type of data set: ADME, organism-based. Summed up:
as §1

The next data set concerns the target T3, Vasopressin V1b receptor (Homo sapiens, UniProt P47901).
T3 sequence (P47901 whole entry): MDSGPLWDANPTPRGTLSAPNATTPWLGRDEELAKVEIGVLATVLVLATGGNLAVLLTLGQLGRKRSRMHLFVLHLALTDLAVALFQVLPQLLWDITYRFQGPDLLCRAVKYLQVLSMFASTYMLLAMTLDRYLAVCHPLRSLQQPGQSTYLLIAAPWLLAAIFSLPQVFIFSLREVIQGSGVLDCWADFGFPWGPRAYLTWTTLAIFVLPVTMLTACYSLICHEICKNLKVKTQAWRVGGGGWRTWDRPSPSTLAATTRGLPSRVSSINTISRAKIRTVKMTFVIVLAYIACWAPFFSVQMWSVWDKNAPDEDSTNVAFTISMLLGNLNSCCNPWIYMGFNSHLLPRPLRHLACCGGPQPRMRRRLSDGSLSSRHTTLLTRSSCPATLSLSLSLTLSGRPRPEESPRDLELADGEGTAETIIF
Put plainly: Agonist activity at recombinant human V1b receptor expressed in HEK293 cells assessed as increase in intracellular calcium level measured at 3 secs interval for 5 mins by fura-2/AM dye based micro spectrofluorometric method. Type of data set: cell-based.

The subject of data set [19] is Mus musculus. The data set is described as follows: Cognition enhancing effect in CD38 knock out Slc:ICR mouse sire model of autism spectrum disorder assessed as latency time to retrieve pups by sires at 100 ng/ml, ip administered as single dose measured after 24 hrs by parental retrieval test (reference value: 233 +/- 68 sec). It is filed as functional.
Data set [20] deals with Mus musculus. Put plainly: Cognition enhancing effect in CD38KOCC Slc:ICR mouse model of autism spectrum disorder assessed as sucrose consumption over water at 100 ng/ml, ip administered as single dose measured after 24 hrs relative to control (reference value: 0.46 +/- 0.04). Type of data set: functional.
Data set [21] can be described thus: Stability in mouse plasma assessed as parent compound remaining at 50 ng/ml measured after 2 hrs by LC-MS/MS analysis. It is filed as ADME, cell-free. Particulars: read-out: Stability. In outline:
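Pooled mouse plasma spiked to a final 50 ng/mL was incubated at 37 °C for 1–120 min, quenched with acetonitrile/methanol 1:1 plus internal standard, and analysed by LC-MS/MS. Percent of the initial concentration was calculated; 85–115% was taken as acceptable.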

The values that follow come from ChEMBL document CHEMBL4390679 (J Med Chem, 2019).

Starred links: 1 amine or outer side, 2 acyl side, 3 side chain; linkers in the order of their positions; H or OH if unused. Positions of bridges follow the written chain, without caps; N, C: chain ends. Non-standard residues stand in square brackets, D forms with d. Residues, ends and D or L forms follow the SMILES beside them. X1 = O=C(CN(CCCO)[*:1])[*:2]

Usually half-life stands for the time needed for the level to fall by half in the phase considered. Low values mean fast loss, high ones slow loss. As a reminder, the EC50 is the concentration at which the effect is half-maximal. The term Ki denotes a measure of affinity in units of concentration, obtained from inhibition or displacement.

As for `CC[C@H](C)[C@@H]1NC(=O)[C@H](Cc2ccc(O)cc2)NC(=O)[C@@H](N)CSSC[C@@H](C(=O)N(CCCO)CC(=O)N[C@@H](CC(C)C)C(=O)NCC(N)=O)NC(=O)[C@H](CC(N)=O)NC(=O)[C@H](CCC(N)=O)NC1=O` (H-CYIQNC[X1]LG-NH2; disulfide 1-6), the Time is recorded as 151.83 s with Mus musculus [1]; 346 s in the data set on Mus musculus [4]; 386 s in the data set on Mus musculus [5]; 293 s in the data set on Mus musculus [8]; 157.3 s in the data set with Mus musculus [11]; 100 s in the data set on Mus musculus [19]. In addition, the half-life amounted to 4.23 min in [2] and 3.1 min in [9]. In addition, the EC50 was 0.031 nM on Oxytocin receptor [3], > 10 nM at Vasopressin V1a receptor and > 10 nM on Vasopressin V1b receptor. For the same compound, the Drug uptake entry in [6] and in data set [10] was “Bld” throughout. Further, in data set [7], the T1/2 was 36.6 min. Further, the Ratio EC50 in the data set filed under Homo sapiens [12] is > 323; in the data set listed under Homo sapiens [17], > 322. The Ratio in the data set on Mus musculus [13] worked out at 0.72; in the data set on Mus musculus [20], 0.67. Also, the K in data set [14] is 7.47 ×10⁶ /M/min; in data set [15] it was 0.0175 min⁻¹. Also, the Ki at Oxytocin receptor [16] worked out at 1.4 nM. The Cp in [18] is 108 ng/mL. Also, the remaining at 2 h, 50 ng/ml in data set [21] was 85 to 115%.
